Holding throughout (type): functional
The subject of test [1] is Abutilon theophrasti. The test can be described thus: Post-emergence herbicidal activity against Abutilon theophrasti (velvetleaf) assessed as growth inhibition at 75 g.a.i./ha applied at two-leaf stage measured after 15 days. Particulars: 360 h, read-out: GI. In short, it runs like this: (§1)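 Pot-grown weeds sown 5 mm deep in greenhouse clay soil (pH 6.5, 1.7% organic matter, CEC 12.9 cmol/kg) at 22-25 °C. Stock diluted with water and sprayed post-emergence: dicots at 2-leaf stage, monocots at 1-leaf stage. Untreated and DMF solvent controls were included. % growth inhibition was scored visually versus untreated controls after 15 days. Triplicates averaged.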

The subject of test [2] is Setaria viridis. Nature of the test: Pre-emergence herbicidal activity against Setaria viridis (green foxtail) assessed as growth inhibition at 75 g.a.i./ha applied 24 hr after seeds were sown measured after 15 days. As to conditions: read-out: GI. In short, it runs like this: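 Preliminary pre-emergence screen at a single rate of 75 g a.i./ha. Stock diluted with water and sprayed on greenhouse pots 24 h after seeds were sown 5 mm deep in clay soil (pH 6.5, 1.7% organic matter); grown at 22-25 °C. Untreated and DMF solvent controls included; triplicate. Visual % growth inhibition vs untreated after 15 days, averaged and banded (>80% top band).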

Test [3] relates to Echinochloa crus-galli. The test can be described thus: Pre-emergence herbicidal activity against Echinochloa crus-galli (barnyard grass) assessed as growth inhibition at 75 g.a.i./ha applied 24 hr after seeds were sown measured after 15 days. Particulars: read-out: GI. The procedure, abridged:
(§2)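 Weeds sown 5 mm deep in pots of greenhouse clay soil (pH 6.5, 37.5% clay, CEC 12.9 cmol/kg) and grown at 22-25 °C. Water-diluted formulation was applied pre-emergence 24 h after sowing. Untreated and DMF solvent controls were included. Growth inhibition was visually rated in % against untreated controls after 15 days, as the mean of triplicates.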

Test [4] deals with Digitaria sanguinalis. The test can be described thus: Pre-emergence herbicidal activity against Digitaria sanguinalis (hairy crabgrass) assessed as growth inhibition at 75 g.a.i./ha applied 24 hr after seeds were sown measured after 15 days. As to conditions: read-out: GI. The procedure, abridged:
as §2

For test [5], the system named is Amaranthus. Nature of the test: Pre-emergence herbicidal activity against Amaranthus ascendens assessed as growth inhibition at 75 g.a.i./ha applied 24 hr after seeds were sown measured after 15 days. Particulars: read-out: GI. The procedure, abridged: as §2
Test [6] relates to Chenopodium album. Nature of the test: Pre-emergence herbicidal activity against Chenopodium album assessed as growth inhibition at 75 g.a.i./ha applied 24 hr after seeds were sown measured after 15 days. Particulars: read-out: GI. In short, it runs like this: as §2
The subject of test [7] is Abutilon theophrasti. Nature of the test: Pre-emergence herbicidal activity against Abutilon theophrasti (velvetleaf) assessed as growth inhibition at 75 g.a.i./ha applied 24 hr after seeds were sown measured after 15 days. Particulars: read-out: GI. The procedure, abridged: as §2
Test [8] concerns Setaria viridis. Nature of the test: Post-emergence herbicidal activity against Setaria viridis (green foxtail) assessed as growth inhibition at 75 g.a.i./ha applied at one-leaf stage measured after 15 days. Particulars: 360 h, read-out: GI. In short, it runs like this:
as §1

For test [9], the system named is Echinochloa crus-galli. The test can be described thus: Post-emergence herbicidal activity against Echinochloa crus-galli (barnyard grass) assessed as growth inhibition at 75 g.a.i./ha applied at one-leaf stage measured after 15 days. Particulars: 360 h, read-out: GI. In short, it runs like this: as §1
Test [10] concerns Amaranthus. Nature of the test: Post-emergence herbicidal activity against Amaranthus ascendens assessed as growth inhibition at 75 g.a.i./ha applied at two-leaf stage measured after 15 days. As to conditions: 360 h, read-out: GI. The procedure, abridged:
as §1

Test [11] concerns Digitaria sanguinalis. Nature of the test: Post-emergence herbicidal activity against Digitaria sanguinalis (hairy crabgrass) assessed as growth inhibition at 75 g.a.i./ha applied at one-leaf stage measured after 15 days. As to conditions: 360 h, read-out: GI. The procedure, abridged: as §1
The subject of test [12] is Chenopodium album. The test can be described thus: Post-emergence herbicidal activity against Chenopodium album assessed as growth inhibition at 75 g.a.i./ha applied at two-leaf stage measured after 15 days. Particulars: 360 h, read-out: GI. In short, it runs like this:
as §1

Bounds are passed on as bounds.

`CCOC(=O)C(c1ccccc1)N1C(=O)C(C)Oc2cc(F)c(N3C(=O)C4=C(CCCC4)C3=O)cc21` (centres undefined): the inhibition of growth at 75 g/ha with Abutilon theophrasti [1] was more than 80%; in the test on Setaria viridis [2] it was more than 80%; with Echinochloa crus-galli [3], more than 80%; with Digitaria sanguinalis [4], more than 80%; in the test on Amaranthus [5], 50%; with Chenopodium album [6] it was 50%. For the same compound, the inhibition of growth at 75 g/ha is 50% with Abutilon theophrasti [7]; 50% in the test with Setaria viridis [8]; less than 50% in the test with Echinochloa crus-galli [9]; more than 80% with Amaranthus [10]; 50% with Digitaria sanguinalis [11]; more than 80% in the test with Chenopodium album [12].
Take `CCOC(=O)C(C)N1C(=O)COc2cc(F)c(N3C(=O)c4ccc(C)cc4C3=O)cc21` (centres undefined): the inhibition of growth at 75 g/ha is more than 80% in the test with Abutilon theophrasti [1]; less than 50% in the test with Setaria viridis [2]; less than 50% in the test with Echinochloa crus-galli [3]; less than 50% in the test on Digitaria sanguinalis [4]; less than 50% in the test with Amaranthus [5]; 50% in the test with Chenopodium album [6]. The inhibition of growth at 75 g/ha in the test on Abutilon theophrasti [7], with Setaria viridis [8], with Echinochloa crus-galli [9], in the test on Amaranthus [10], in the test on Digitaria sanguinalis [11] and in the test with Chenopodium album [12] was less than 50% throughout.
For `CCOC(=O)CN1C(=O)COc2cc(F)c(N3C(=O)c4ccc([N+](=O)[O-])cc4C3=O)cc21`, the inhibition of growth at 75 g/ha was 50% with Abutilon theophrasti [1]; less than 50% with Setaria viridis [2]; less than 50% with Echinochloa crus-galli [3]; less than 50% in the test on Digitaria sanguinalis [4]; less than 50% in the test with Amaranthus [5]; less than 50% in the test with Chenopodium album [6]. Also, the inhibition of growth at 75 g/ha was less than 50% in the test with Abutilon theophrasti [7]; less than 50% with Setaria viridis [8]; less than 50% with Echinochloa crus-galli [9]; 50% with Amaranthus [10]; less than 50% with Digitaria sanguinalis [11]; 50% in the test on Chenopodium album [12].
Take `CCOC(=O)CN1C(=O)COc2cc(F)c(N3C(=O)c4ccccc4C3=O)cc21`: the inhibition of growth at 75 g/ha in the test with Abutilon theophrasti [1] is more than 80%; in the test with Setaria viridis [2], less than 50%; in the test on Echinochloa crus-galli [3], less than 50%; with Digitaria sanguinalis [4], less than 50%; in the test with Amaranthus [5], 50%; in the test with Chenopodium album [6], 50%. Besides, the inhibition of growth at 75 g/ha is 50% in the test on Abutilon theophrasti [7]; less than 50% in the test on Setaria viridis [8]; less than 50% in the test on Echinochloa crus-galli [9]; more than 80% in the test with Amaranthus [10]; less than 50% in the test with Digitaria sanguinalis [11]; more than 80% in the test on Chenopodium album [12].
For `CCOC(=O)CN1C(=O)COc2cc(N3C(=O)c4ccc(C)cc4C3=O)c(F)cc21`, the inhibition of growth at 75 g/ha in the test with Abutilon theophrasti [1], in the test with Setaria viridis [2], in the test with Echinochloa crus-galli [3], with Digitaria sanguinalis [4], in the test with Amaranthus [5] and with Chenopodium album [6] was less than 50% in each case. The inhibition of growth at 75 g/ha with Abutilon theophrasti [7], in the test on Setaria viridis [8], in the test on Echinochloa crus-galli [9], in the test on Amaranthus [10], with Digitaria sanguinalis [11] and with Chenopodium album [12] was less than 50% in each case.
Consider `CCOC(=O)CN1C(=O)COc2cc(N3C(=O)c4cc(Cl)c(Cl)cc4C3=O)c(F)cc21`, for which the inhibition of growth at 75 g/ha in the test on Abutilon theophrasti [1], in the test on Setaria viridis [2], with Echinochloa crus-galli [3], in the test with Digitaria sanguinalis [4], in the test on Amaranthus [5] and in the test on Chenopodium album [6] was less than 50% each time. Further, the inhibition of growth at 75 g/ha in the test with Abutilon theophrasti [7], in the test on Setaria viridis [8], in the test on Echinochloa crus-galli [9], in the test on Amaranthus [10], with Digitaria sanguinalis [11] and in the test on Chenopodium album [12] was less than 50% throughout.
As to `CCOC(=O)CN1C(=O)COc2cc(N3C(=O)c4ccccc4C3=O)c(F)cc21`, the inhibition of growth at 75 g/ha with Abutilon theophrasti [1], with Setaria viridis [2], in the test with Echinochloa crus-galli [3], with Digitaria sanguinalis [4], with Amaranthus [5] and with Chenopodium album [6] was less than 50% each time. In addition, the inhibition of growth at 75 g/ha with Abutilon theophrasti [7], with Setaria viridis [8], in the test on Echinochloa crus-galli [9], with Amaranthus [10], in the test with Digitaria sanguinalis [11] and with Chenopodium album [12] was less than 50% throughout.
With `C#CCN1C(=O)COc2cc(F)c(N3C(=O)c4ccc(F)cc4C3=O)cc21`, the inhibition of growth at 75 g/ha with Abutilon theophrasti [1], in the test on Setaria viridis [2], in the test with Echinochloa crus-galli [3], in the test on Digitaria sanguinalis [4], with Amaranthus [5] and in the test with Chenopodium album [6] was more than 80% each time. Further, the inhibition of growth at 75 g/ha in the test with Abutilon theophrasti [7], in the test on Setaria viridis [8], in the test with Echinochloa crus-galli [9], in the test with Amaranthus [10], in the test with Digitaria sanguinalis [11] and with Chenopodium album [12] was more than 80% each time.
Turning to `COC(=O)CN1C(=O)COc2cc(F)c(N3C(=O)c4ccccc4C3=O)cc21`, the inhibition of growth at 75 g/ha with Abutilon theophrasti [1] was more than 80%; in the test on Setaria viridis [2], less than 50%; in the test on Echinochloa crus-galli [3], less than 50%; with Digitaria sanguinalis [4] it was less than 50%; in the test on Amaranthus [5], 50%; in the test with Chenopodium album [6] it was 50%. Besides, the inhibition of growth at 75 g/ha was 50% in the test on Abutilon theophrasti [7]; less than 50% in the test with Setaria viridis [8]; less than 50% in the test on Echinochloa crus-galli [9]; more than 80% in the test on Amaranthus [10]; less than 50% in the test on Digitaria sanguinalis [11]; more than 80% with Chenopodium album [12].
On to `CCOC(=O)CN1C(=O)COc2cc(F)c(N3C(=O)c4ccc(C)cc4C3=O)cc21`, for which the inhibition of growth at 75 g/ha is 50% in the test with Abutilon theophrasti [1]; less than 50% in the test with Setaria viridis [2]; less than 50% in the test with Echinochloa crus-galli [3]; less than 50% with Digitaria sanguinalis [4]; less than 50% with Amaranthus [5]; less than 50% in the test with Chenopodium album [6]. In addition, the inhibition of growth at 75 g/ha is less than 50% in the test on Abutilon theophrasti [7]; less than 50% in the test on Setaria viridis [8]; less than 50% with Echinochloa crus-galli [9]; 50% with Amaranthus [10]; less than 50% with Digitaria sanguinalis [11]; 50% in the test with Chenopodium album [12].
For the compound `CCOC(=O)C(C)N1C(=O)COc2cc(F)c(N3C(=O)c4ccc([N+](=O)[O-])cc4C3=O)cc21` (centres undefined), the inhibition of growth at 75 g/ha in the test on Abutilon theophrasti [1] is less than 50%; with Setaria viridis [2] it was less than 50%; in the test with Echinochloa crus-galli [3], less than 50%; with Digitaria sanguinalis [4] it was less than 50%; in the test on Amaranthus [5], less than 50%; in the test on Chenopodium album [6] it was 50%. Also, the inhibition of growth at 75 g/ha in the test with Abutilon theophrasti [7], in the test with Setaria viridis [8], in the test with Echinochloa crus-galli [9], in the test with Amaranthus [10], in the test with Digitaria sanguinalis [11] and with Chenopodium album [12] was less than 50% in each case.
As to `CCC(C(=O)OC)N1C(=O)COc2cc(F)c(N3C(=O)C4=C(CCCC4)C3=O)cc21` (centres undefined), the inhibition of growth at 75 g/ha with Abutilon theophrasti [1] is more than 80%; in the test with Setaria viridis [2], less than 50%; in the test with Echinochloa crus-galli [3], less than 50%; in the test on Digitaria sanguinalis [4] it was less than 50%; with Amaranthus [5], less than 50%; in the test with Chenopodium album [6], less than 50%. Further, the inhibition of growth at 75 g/ha is less than 50% with Abutilon theophrasti [7]; 50% in the test on Setaria viridis [8]; less than 50% with Echinochloa crus-galli [9]; more than 80% with Amaranthus [10]; 50% with Digitaria sanguinalis [11]; more than 80% in the test with Chenopodium album [12].

The values above are taken from ChEMBL document CHEMBL3045743, “Synthesis and herbicidal activity of isoindoline-1,3-dione substituted benzoxazinone derivatives containing a carboxylic ester group” (J Agric Food Chem, 2009).
